# Calls of active or inactive are those of the source. No cut-off for these calls is given here.
# Columns and labels:
# Mus musculus [1] = species: Mus musculus; test: Enlarged lymph in gross pathological observations in mice with hypervitaminosis A at mid dose 1 with gross observations/total number of mice in group; 2/16; type: functional, organism-based
# Mus musculus [2] = species: Mus musculus; test: Effect of compound on serum triglycerides levels in mice at mid dose 2 on day 36; type: functional
# Summary of the method: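 Male B6D2F1 mice were gavaged daily with compound in corn oil at low, mid 1, mid 2 or high dose. Serum triglycerides and circulating white blood cells were measured on the stated day (8, 29, 36, 65). Values are group mean ± SD expressed as % relative to corn-oil vehicle, with significance at p ≤ 0.05.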
# Mus musculus [3] = test: Avoiding pressure on limbs at 0.4 mg/kg/day dose in mice with hypervitaminosis; 0/16; type: functional, organism-based; conditions: Limb
# Mus musculus [4] = test: Fracture incidents in mouse at 0.05 mg/kg/day; 7/8
# Mus musculus [5] = test: Skin scaling at 0.01 mg/kg/day in mice with hypervitaminosis; 4/8; type: functional, organism-based
# Mus musculus [6] = test: Alopecia observed at 0.4 mg/kg/day dose in mice with hypervitaminosis; 8/16; type: functional, organism-based
# Mus musculus [7] = test: Effect of compound on right testicle to body weight ratios in mice at 0.1 mg/kg/day dose; all the animals died by day 65; type: functional, organism-based
# Mus musculus [8] = test: Enlarged lymph in gross pathological observations with hypervitaminosis A at 0.1 mg/kg/day dose with gross observations/total number of animals in group'' 16/16; type: functional, organism-based
# Mus musculus [9] = test: Alopecia observed at 0.2 mg/kg/day dose with hypervitaminosis; 10/16; type: functional, organism-based
# [10] = Mortality rate in mice at 0.4 mg/kg/day; range (8-19); type: ADME, organism-based; conditions: mouse, in vivo
# Summary of the method: (§1)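 Male B6D2F1 mice given compound daily by gavage in corn oil at the stated dose levels, with corn oil vehicle controls. Deaths counted as animals found dead or sacrificed moribund, with day(s) of death recorded. Heteroarotinoid groups ran to day 65 and low-dose reference groups to day 25.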
# Mus musculus [11] = test: Effect of compound on right testicle to body weight ratios in mice at 0.4 mg/kg/day dose on day 65; dead on day 65; type: functional, organism-based
# Mus musculus [12] = test: Effect of compound on Spleen to body weight ratios in mice at 0.01 mg/kg/day dose; all the animals died by day 65; type: functional, organism-based
# [13] = Mortality rate in mice at 0.2 mg/kg/day; range (8-19); type: ADME, organism-based; conditions: mouse, in vivo; summary of the method: as §1
# Mus musculus [14] = test: Alopecia observed at 0.1 mg/kg/day dose in mice with hypervitaminosis; 10/16; type: functional, organism-based
# Mus musculus [15] = test: Effect of compound on thymus to body weight ratios in mice at 0.4 mg/kg/day dose; all the animals died by day 65; type: functional, organism-based
# Summary of the method: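 Male B6D2F1 mice were dosed daily by gavage in corn oil, with TTNPB given at 0.1–0.8 or 0.01/0.05 mg/kg/day. Thymus-to-body weight ratio (×1000) was taken at necropsy on day 65 against vehicle 1, or on day 25 for the 0.01/0.05 groups against vehicle 2. Mean ± SD of 4–8 animals, reported as % difference from vehicle.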
# Mus musculus [16] = test: Effect of compound on right testicle to body weight ratios in mice at 0.05 mg/kg/day dose on day 25; dead on day 65; type: functional, organism-based
# Mus musculus [17] = test: Enlarged lymph in gross pathological observations with hypervitaminosis A in mice at 0.05 mg/kg/day dose with gross observations/total number of animals in group; 8/8; type: functional, organism-based
# Mus musculus [18] = test: Average number of fractures per mouse at 0.4 mg/kg/day
# Mus musculus [19] = test: Fracture incidents in mouse at 0.1 mg/kg/day
# Mus musculus [20] = test: Effect of compound on Spleen to body weight ratios in mice at 0.8 mg/kg/day dose on day 65; dead by day 65; type: functional, organism-based
# Summary of the method: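 Male B6D2F1 mice dosed daily by gavage with compound in corn oil; vehicle 1 (corn oil) controls run to termination on day 65. Low, mid 1, mid 2 and high dose groups, with dosage increases partway through the study. Organ-to-body weight ratios (×1000) taken at necropsy on day 65, reported as mean ± SD for 4 to 8 animals and as % difference from vehicle.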
# Mus musculus [21] = test: Alopecia observed at 0.01 mg/kg/day dose in mice with hypervitaminosis; 6/8; type: functional, organism-based
# Mus musculus [22] = test: Calculated 30-day maximally tolerated dose based on 10% weight loss in mice at 0.01 mg/kg/day; type: functional
# Mus musculus [23] = test: Enlarged spleen in Gross pathological observations with hypervitaminosis A in mice at 0.4 mg/kg/day dose with gross observations/total number of animals in group; 0/16; type: functional, organism-based
# [24] = Mortality rate in mice at 0.05 mg/kg/day; type: ADME, organism-based; conditions: mouse, in vivo; summary of the method: as §1
# Mus musculus [25] = test: Skin scaling at 0.05 mg/kg/day in mice with hypervitaminosis; 8/8; type: functional, organism-based
# Mus musculus [26] = test: Fracture incidents in mouse at 0.8 mg/kg/day; 0/16
# Mus musculus [27] = test: Total dose of 10% weight loss in mice at 0.05 mg/kg/day; type: functional
# Mus musculus [28] = test: Skin scaling at 0.8 mg/kg/day in mice with hypervitaminosis; 12/16; type: functional, organism-based
# Mus musculus [29] = species: Mus musculus; test: Alopecia in mice observed at low dose with Hypervitaminosis; 1/16; type: functional, organism-based
# Mus musculus [30] = species: Mus musculus; test: Skin scaling in mice at mid dose 1 with Hypervitaminosis; 1/16; type: functional, organism-based
# Mus musculus [31] = species: Mus musculus; test: Enlarged lymph in gross pathological observations in mice with hypervitaminosis A at mid dose 2 with gross observations/total number of mice in group; 2/16; type: functional, organism-based
# Mus musculus [32] = species: Mus musculus; test: Fracture incidence in mouse at mid dose 2; 0/8
# Mus musculus [33] = species: Mus musculus; test: Average number of fractures per mouse at lmid dose 1
# Mus musculus [34] = species: Mus musculus; test: Enlarged spleen in Gross pathological observations in mice with hypervitaminosis A at low dose with gross observations/total number of mice in group; 3/16; type: functional, organism-based
# Mus musculus [35] = species: Mus musculus; test: Enlarged spleen in Gross pathological observations in mice with hypervitaminosis A at mid dose 2 with gross observations/total number of mice in group; 6/16
# Mus musculus [36] = species: Mus musculus; test: Compound toxicity determined by total dose to termination (day 25/65) in mid dose 1; type: functional
# Summary of the method: (§2)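 Male B6D2F1 mice given daily oral gavage in corn oil; dosages increased during the study (day 30 or day 51 depending on compound). Cumulative dose in mg/kg administered up to termination (day 65, or day 25 for TTNPB 0.01/0.05 mg/kg/day groups).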
# Mus musculus [37] = species: Mus musculus; test: Fracture incidence in mouse at low dose; 2/8
# Mus musculus [38] = species: Mus musculus; test: Compound toxicity determined by total dose to termination (day 25/65) in high dose; type: functional; summary of the method: as §2
# Mus musculus [39] = species: Mus musculus; test: Fracture incidence in mouse at high dose; 4/7
compound,measurement,setting,value
CC(/C=C/C=C(\C)c1ccc2c(c1)C(C)(C)CCO2)=C\C(=O)O,Activity,Mus musculus [1],inactive
same,Activity,Mus musculus [2],195.9
C/C(=C\c1ccc(C(=O)O)cc1)c1ccc2c(c1)C(C)(C)CCC2(C)C,Activity,Mus musculus [3],inactive
same,Activity,Mus musculus [4],Active
same,Activity,Mus musculus [5],Weak activity
same,Activity,Mus musculus [6],Weak activity
same,Activity,Mus musculus [7],Toxic
same,Activity,Mus musculus [8],Active
same,Activity,Mus musculus [9],Weak activity
same,Mortality,[10],14 day of death
same,Activity,Mus musculus [11],Toxic
same,Activity,Mus musculus [12],Toxic
same,Mortality,[13],6 day of death
same,Activity,Mus musculus [14],Weak activity
same,Activity,Mus musculus [15],Toxic
same,Activity,Mus musculus [16],Toxic
same,Activity,Mus musculus [17],Active
same,Activity,Mus musculus [18],0.4
same,Activity,Mus musculus [19],5.7
same,Activity,Mus musculus [20],Toxic
same,Activity,Mus musculus [21],Active
same,Max tolerated dose,Mus musculus [22],>8 µg/kg
same,Activity,Mus musculus [23],inactive
same,Mortality,[24],3 day of death
same,Activity,Mus musculus [25],Active
same,Activity,Mus musculus [26],inactive
same,Dose,Mus musculus [27],0.4 mg/kg
same,Activity,Mus musculus [28],Active
CC(/C=C/C=C(\C)c1ccc2c(c1)C(C)(C)CCS2)=C\C(=O)O,Activity,Mus musculus [29],inactive
same,Activity,Mus musculus [30],inactive
same,Activity,Mus musculus [31],inactive
same,Activity,Mus musculus [32],inactive
same,Activity,Mus musculus [33],0
C/C(=C\c1ccc(C(=O)O)cc1)c1ccc2c(c1)C(C)(C)CCO2,Activity,Mus musculus [34],inactive
same,Activity,Mus musculus [35],Weak activity
same,Total dose,Mus musculus [36],294.2 mg/kg
same,Activity,Mus musculus [37],Weak activity
same,Total dose,Mus musculus [38],1176.8 mg/kg
same,Activity,Mus musculus [39],Weak activity

# — ChEMBL document CHEMBL1130202, “Biologically active heteroarotinoids exhibiting anticancer activity and decreased toxicity” (J Med Chem, 1997)
